Laboratory results reported in ChEMBL document CHEMBL4715919 (Bioorg Med Chem, 2021).

Experiments:
[1] = molecular target: T1, Sodium/glucose cotransporter 2 (Homo sapiens, UniProt P31639); assay: Inhibition of human SGLT2 expressed in COS7 cells assessed as reduction in [14C]-AMG uptake; format: cell-based
T1 sequence (P31639 whole entry): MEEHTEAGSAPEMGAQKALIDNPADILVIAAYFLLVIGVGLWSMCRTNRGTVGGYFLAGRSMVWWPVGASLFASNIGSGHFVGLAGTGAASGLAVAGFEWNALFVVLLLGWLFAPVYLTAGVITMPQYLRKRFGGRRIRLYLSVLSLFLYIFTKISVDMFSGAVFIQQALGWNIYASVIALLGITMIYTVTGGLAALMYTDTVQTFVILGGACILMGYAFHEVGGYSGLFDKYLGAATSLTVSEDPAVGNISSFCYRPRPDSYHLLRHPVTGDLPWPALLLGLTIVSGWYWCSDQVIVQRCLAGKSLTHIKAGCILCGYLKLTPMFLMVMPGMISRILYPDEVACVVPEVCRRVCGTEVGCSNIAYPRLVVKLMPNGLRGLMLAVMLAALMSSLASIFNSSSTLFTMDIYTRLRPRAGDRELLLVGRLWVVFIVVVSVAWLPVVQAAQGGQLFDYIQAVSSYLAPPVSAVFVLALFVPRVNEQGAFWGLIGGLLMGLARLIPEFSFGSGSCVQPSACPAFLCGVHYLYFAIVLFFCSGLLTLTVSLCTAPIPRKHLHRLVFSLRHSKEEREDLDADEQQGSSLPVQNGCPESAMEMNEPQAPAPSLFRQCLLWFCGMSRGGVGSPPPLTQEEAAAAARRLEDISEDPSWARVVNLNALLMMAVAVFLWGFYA
Summary of the method: (§1)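 Human SGLT2 expression plasmid transfected into COS-7 cells. Uptake of [¹⁴C]-α-methyl-D-glucopyranoside (AMG) measured with 0.3 mM AMG in uptake buffer. […] Mean ± SEM of at least three independent experiments.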

[2] = molecular target: T1, Sodium/glucose cotransporter 2; assay: Inhibition of human SGLT2 expressed in COS7 cells; format: cell-based; summary of the method: as §1
[3] = Intrinsic clearance in human liver microsomes at 30 uM up to 60 mins by LC-MS/MS analysis; format: ADME, Microsome; details: read-out: CLH
Summary of the method: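 Compound at 30 μM incubated at 37 °C with human liver microsomes (1 mg/mL protein) in 100 mmol/L phosphate pH 7.4 with 10 mM MgCl₂ and 1 mg/mL NADPH. Sampled at 0, 15, 30 and 60 min, quenched with ice-cold acetonitrile, centrifuged. Parent measured by LC-MS/MS. t1/2 and CLint derived from remaining compound.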

[4] = Apparent permeability of compound in human Caco-2 cells by LC-MS/MS analysis; format: ADME, cell-based
Summary of the method: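 Caco-2 cells seeded at 1.0 × 10⁵ cells/well on polycarbonate inserts (0.3 cm², 1 μm pores). After 60 min at 37 °C in 5% CO₂, buffer sampled from the opposite side. Compound measured by LC-MS/MS. Papp in 10^-6 cm/s.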

[5] = AUC(0 to t) in rat at 3 mg/kg, po up to 360 mins by LC-MS/MS analysis; format: ADME, organism-based; design: route oral, dose 3 mg/kg, time <=360; details: in vivo
Summary of the method: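 Rats dosed once orally at 3 mg/kg (5 mL/kg) as a suspension in 0.5 w/v% methyl cellulose 400. Jugular vein blood drawn at 5, 10, 15, 30, 60, 120, 240 and 360 min. Plasma levels measured by LC-MS/MS. AUC taken to the last observation point. Mean ± SD.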

[6] = Oral bioavailability in rat assessed as ratio of AUC at 3 mg/kg up to 360 mins by LC-MS/MS analysis; format: ADME, organism-based; details: in vivo
Summary of the method: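 Rat oral dosing at 3 mg/kg in 0.5% methyl cellulose, with iv dosing at 1 mg/kg in 20% DMA/80% saline. Jugular blood sampled from 5 to 360 min, plasma quantified by LC-MS/MS. F is the ratio of oral AUC to iv AUC. For the ester prodrug, AUC of the parent glucoside after prodrug dosing is compared with iv parent.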

[7] = Intrinsic clearance in rat intestinal S9 fraction at 10 uM up to 60 min in presence of NADPH by LC-MS/MS analysis

IC50 [1] [nM] | SMILES | also measured
3.9 | CCc1ccc(Cc2c(O[C@@H]3O[C@H](CO)[C@@H](O)[C@H](O)[C@H]3O)n[nH]c2C)cc1 | 
10.8 | CCOc1ccc(Cc2c(O[C@@H]3O[C@H](CO)[C@@H](O)[C@H](O)[C@H]3O)n[nH]c2C)cc1 | 
 | CSc1ccc(Cc2c(C(F)(F)F)n[nH]c2O)cc1 | IC50 [2]: > 1 mM
12.2 | Cc1ccc(Cc2c(O[C@@H]3O[C@H](CO)[C@@H](O)[C@H](O)[C@H]3O)n[nH]c2C)cc1 | 
18.4 | Cc1c(Cc2ccc(OC(C)C)cc2)c(O[C@@H]2O[C@H](CO)[C@@H](O)[C@H](O)[C@H]2O)nn1C(C)C [REMOGLIFLOZIN] | microsomal CLint at 30 µM [3]: 0.85 µL/min/mg; Papp [4]: 3.16 ×10⁻⁶ cm/s; AUC(0-t) at 6 h [5]: 27.9 ng·h/mL; bioavailability [6]: 3.23%; microsomal CLint at 10 µM [7]: 3.9 µL/min/mg
3950 | Cc1[nH]nc(O[C@@H]2O[C@H](CO)[C@@H](O)[C@H](O)[C@H]2O)c1CCCc1ccccc1 | 
154 | CSc1ccc(Cc2c(O[C@@H]3O[C@H](CO)[C@@H](O)[C@H](O)[C@H]3O)n[nH]c2C(C)C)cc1 | microsomal CLint at 10 µM [7]: 4.6 µL/min/mg
914 | Cc1ccccc1Cc1c(O[C@@H]2O[C@H](CO)[C@@H](O)[C@H](O)[C@H]2O)n[nH]c1C | 
43.4 | CCn1nc(O[C@@H]2O[C@H](CO)[C@@H](O)[C@H](O)[C@H]2O)c(Cc2ccc(OC(C)C)cc2)c1C | microsomal CLint at 30 µM [3]: 4.15 µL/min/mg
8.8 | CCCc1ccc(Cc2c(O[C@@H]3O[C@H](CO)[C@@H](O)[C@H](O)[C@H]3O)n[nH]c2C)cc1 | 
15.4 | CCCOc1ccc(Cc2c(O[C@@H]3O[C@H](CO)[C@@H](O)[C@H](O)[C@H]3O)n[nH]c2C)cc1 | 
2530 | CCOC(=O)OC[C@H]1O[C@@H](Oc2nn(C(C)C)c(C)c2Cc2ccc(OC(C)C)cc2)[C@H](O)[C@@H](O)[C@@H]1O [REMOGLIFLOZIN ETABONATE] | Papp [4]: 4.29 ×10⁻⁶ cm/s; bioavailability [6]: 5.79%; microsomal CLint at 10 µM [7]: 3.4 µL/min/mg
757 | Cc1cccc(Cc2c(O[C@@H]3O[C@H](CO)[C@@H](O)[C@H](O)[C@H]3O)n[nH]c2C)c1 | 
51.2 | CCc1[nH]nc(O[C@@H]2O[C@H](CO)[C@@H](O)[C@H](O)[C@H]2O)c1Cc1ccc(SC)cc1 | microsomal CLint at 10 µM [7]: 4.8 µL/min/mg
86 | OC[C@H]1O[C@@H](Oc2n[nH]c3cccc(CCc4ccccc4)c23)[C@H](O)[C@@H](O)[C@@H]1O | 
16.2 | Cc1[nH]nc(O[C@@H]2O[C@H](CO)[C@@H](O)[C@H](O)[C@H]2O)c1Cc1ccc(C(C)C)cc1 | 
110 | Cc1c(Cc2ccc(OC(C)C)cc2)c(O[C@@H]2O[C@H](CO)[C@@H](O)[C@H](O)[C@H]2O)nn1C | microsomal CLint at 30 µM [3]: 3.73 µL/min/mg
16.3 | CSc1ccc(Cc2c(O[C@@H]3O[C@H](CO)[C@@H](O)[C@H](O)[C@H]3O)n[nH]c2C(F)(F)F)cc1 | microsomal CLint at 10 µM [7]: 73.2 µL/min/mg
10 | Cc1[nH]nc(O[C@@H]2O[C@H](CO)[C@@H](O)[C@H](O)[C@H]2O)c1Cc1ccc(OC(C)C)cc1 | microsomal CLint at 30 µM [3]: 1.44 µL/min/mg; Papp [4]: 1.02 ×10⁻⁶ cm/s; AUC(0-t) at 6 h [5]: 6.42 ng·h/mL; bioavailability [6]: 0.43%; microsomal CLint at 10 µM [7]: 4.1 µL/min/mg
12.3 | COc1ccc(Cc2c(O[C@@H]3O[C@H](CO)[C@@H](O)[C@H](O)[C@H]3O)n[nH]c2C)cc1 | 
181 | Cc1[nH]nc(O[C@@H]2O[C@H](CO)[C@@H](O)[C@H](O)[C@H]2O)c1Cc1ccccc1 | 
4.9 | CSc1ccc(Cc2c(O[C@@H]3O[C@H](CO)[C@@H](O)[C@H](O)[C@H]3O)n[nH]c2C)cc1 | microsomal CLint at 10 µM [7]: 3.2 µL/min/mg
5290 | Cc1[nH]nc(O[C@@H]2O[C@H](CO)[C@@H](O)[C@H](O)[C@H]2O)c1CCc1ccccc1 | 
> 1000 | Cc1nn(C)c(O[C@@H]2O[C@H](CO)[C@@H](O)[C@H](O)[C@H]2O)c1Cc1ccc(OC(C)C)cc1 | 
66.1 | CCCn1nc(O[C@@H]2O[C@H](CO)[C@@H](O)[C@H](O)[C@H]2O)c(Cc2ccc(OC(C)C)cc2)c1C | microsomal CLint at 30 µM [3]: 6.75 µL/min/mg
